Laboratory results taken from BindingDB's records for doi:10.1021/jm00350a002 (1982).
pIC50: −log10 of the molar value.

Biological target: T1, Cytochrome P450 2B1 (Rattus norvegicus, UniProt P00176)
T1 sequence (P00176 whole entry): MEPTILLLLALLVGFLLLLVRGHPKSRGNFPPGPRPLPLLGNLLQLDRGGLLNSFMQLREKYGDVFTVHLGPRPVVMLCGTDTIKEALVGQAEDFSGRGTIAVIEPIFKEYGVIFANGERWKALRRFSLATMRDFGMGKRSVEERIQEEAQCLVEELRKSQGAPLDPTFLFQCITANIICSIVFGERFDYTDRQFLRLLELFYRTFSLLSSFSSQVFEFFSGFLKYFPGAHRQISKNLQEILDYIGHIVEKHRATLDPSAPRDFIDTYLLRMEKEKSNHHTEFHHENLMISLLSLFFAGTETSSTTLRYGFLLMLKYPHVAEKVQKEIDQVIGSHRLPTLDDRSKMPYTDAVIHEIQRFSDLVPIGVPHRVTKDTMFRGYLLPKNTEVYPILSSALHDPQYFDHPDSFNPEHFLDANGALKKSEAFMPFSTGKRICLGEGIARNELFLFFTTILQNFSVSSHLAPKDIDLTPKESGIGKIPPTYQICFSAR
Assay: Inhibitory potency to aminopyrine N-demethylase activity (P450) in hepatic microsomes from phenobarbitone-induced rats.
Summary of the method: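 Microsomes (105000g pellet) from livers of male Wistar rats (100–150 g) given phenobarbitone ip on consecutive days. A 3.0 mL mix in 0.1 M K phosphate, pH 7.4, held aminopyrine 1.61 μmol, NADPH-generating system, semicarbazide and 5.6 mg protein, run 15 min. Formaldehyde was read by Nash/Hantzsch. Inhibitor went in DMSO or 0.07 M HCl, with solvent in controls. I50 came from seven concentrations.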

| pIC50 | Compound |
| --- | --- |
| 3.70 | c1cncc(-c2nc3ccccc3[nH]2)c1 |
| 3.80 | OC(c1ccccc1)c1nc2ccccc2[nH]1 (stereo not drawn) |
| 3.38 | CCCCC(=O)Nc1ccc2nc(C)[nH]c2c1 |
| 3.36 | Fc1ccc2[nH]cnc2c1 |
| 3.34 | NCc1nc2ccccc2[nH]1 |
| 3.80 | CCCCCc1nc2cc(NC(C)=O)ccc2[nH]1 |
| 3.57 | CCc1nc2ccc(C)cc2[nH]1 |
| 3.28 | Cc1cccc2[nH]cnc12 |
| 3.60 | Cc1nc2c(C)c(C)ccc2[nH]1 |
| 3.66 | Cc1nc2ccc([N+](=O)[O-])cc2[nH]1 |
| 3.60 | c1ccc2[nH]c(C3CC3)nc2c1 |
| 3.96 | CCCc1nc2cc(C)c(C)cc2[nH]1 |
| 3.89 | O=[N+]([O-])c1cc(Cl)cc2[nH]cnc12 |
| 3.52 | CC(C)(C)c1nc2ccccc2[nH]1 |
| 2.90 | CC(=O)Nc1ccc2nc(C)[nH]c2c1 |
| 3.80 | CC(C)Cc1nc2ccccc2[nH]1 |
| 3.92 | CCCCc1nc2ccccc2[nH]1 |
| 3.82 | Cc1nc2cc(Cl)ccc2[nH]1 |
| 3.51 | CC(=O)Nc1cc(Cl)cc2[nH]c(C)nc12 |
| 3.27 | CC(C)c1nc2ccccc2[nH]1 |
| 3.80 | Clc1ccc2[nH]cnc2c1 |
| 3.32 | Cc1ccc2nc(C)[nH]c2c1 |
| 3.33 | O=[N+]([O-])c1cccc2[nH]cnc12 |
| 3.52 | Cc1nc2cc(NC(=O)c3ccccc3)ccc2[nH]1 |
| 3.51 | O=[N+]([O-])c1ccc2[nH]cnc2c1 [5-Nitro-1H-benzoimidazole] |
| 3.24 | Cc1ccc2[nH]cnc2c1 [5-methyl-1H-benzimidazole] |

| Compound | pIC50 |
| --- | --- |
| ClCc1nc2ccccc2[nH]1 | 3.85 |
| FC(F)(F)c1nc2ccccc2[nH]1 | 3.59 |
